Our source for the relative potency and MED values is ChEMBL document CHEMBL1121595, “Fluoroprostaglandins: synthesis and biological evaluation of the methyl esters of (+)-12-fluoro-, (-)-ent-12-fluoro-, (+)-15-epi-fluoro-, and (-)-ent-15 epi-12-fluoroprostaglandin F2 alpha” (1980).

Assay [1] deals with Gerbillinae. Briefly: The compound was evaluated for the gerbil colon contraction. It counts as functional.
The test system of assay [2] is Cricetinae gen. sp. Briefly: The compound was evaluated for the antifertility activity in hamster; no activity observed at 50 ug. It counts as functional, organism-based. To be noted: Cricetulus griseus. Summed up:
(§1)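 Pregnant hamsters (80–90 g), ten per compound, mated one male per female. A single subcutaneous dose in ethanol was given on day 5 of pregnancy. The minimum effective dose is the lowest dose per hamster per day that leaves no pregnancies in the group of ten. Relative potency was derived by comparing this dose with that of natural PGF2α.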

For assay [3], the system named is Cricetinae gen. sp. Briefly: The compound was evaluated for the hamster uterine contraction. The format is functional, Cricetulus griseus.
For assay [4], the system named is Cricetinae gen. sp. Briefly: The compound was evaluated for the antifertility activity in hamster. It counts as functional. In a few lines:
as §1

Regarding `CCCCC[C@H](O)/C=C/[C@@]1(F)[C@H](C/C=C\CCCC(=O)OC)[C@H](O)C[C@@H]1O`, the relative potency in assay [1] and in assay [3] was 0.0002 throughout. Besides, in assay [2], the MED entry was “No activity observed at 50 ug”.

As for `CCCCC[C@@H](O)/C=C/[C@@]1(F)[C@H](C/C=C\CCCC(=O)OC)[C@H](O)C[C@@H]1O`, the relative potency was determined as 0.001 in assay [1], 0.17 in assay [4] and 0.004 in assay [3].

Consider `CCCCC[C@H](O)/C=C/[C@@]1(F)[C@H](O)C[C@H](O)[C@@H]1C/C=C\CCCC(=O)OC`, for which the relative potency in assay [1] came out at 0.001; in assay [4], 12.5; in assay [3], 0.28.

Consider `CCCCC[C@@H](O)/C=C/[C@@]1(F)[C@H](O)C[C@H](O)[C@@H]1C/C=C\CCCC(=O)OC`, for which the relative potency was 0.011 in assay [1], 1 in assay [4] and 0.022 in assay [3].

For `CCCCC[C@H](O)/C=C/[C@@]1(F)[C@H](O)C[C@H](O)[C@@H]1C/C=C\CCCC(=O)O`, the values for the relative potency in assay [1], in assay [4] and in assay [3] were 0.23, 25 and 0.65, respectively.
